Published values gathered from unrelated publications.
Lines come from different studies, so protocols differ.
Observed: cell growth or viability

Cc1cn(CC(c2cn(C)c3ccccc23)c2cn(C)c3ccccc23)nn1  CC50 (HaCaT; MTS; 24 h): > 20 µM
CC1(C)CC[C@]2(C)CC[C@]3(C)[C@H]4CC=C5[C@@H](CC[C@H](O)C5(C)C)[C@]4(C)CC[C@@]3(C)[C@@H]2C1  IC50 (WI-38; WST-1): 62.9 µM
O=C(N[C@@H](Cc1ccccc1)C(=O)c1cn(-c2ccccc2)nn1)[C@H](Cc1ccccc1)NC(=O)N1CCOCC1 (single isomer, unassigned)  CC50 (MRC-5 SV2): > 64 µM
COC(=O)[C@]1(O)C[C@@H](O)[C@@H](O)[C@H](OC(=O)/C=C/c2ccc(O)c(O)c2)C1  IC50 (WI-38; WST-1): 110 µM
CCc1ncn(CC(c2c[nH]c3ccc(C)cc23)c2c[nH]c3ccc(C)cc23)c1C(=O)OC  CC50 (HaCaT; MTS; 24 h): > 20 µM
O=C(N[C@@H](Cc1ccccc1)C(=O)c1nccs1)[C@H](Cc1ccccc1)NC(=O)N1CCOCC1  CC50 (MRC-5 SV2): > 64 µM
N#CC(C(=O)Nc1cccc(C(F)(F)F)c1)=C1Sc2nc3ccc(S(=O)(=O)N4CCCC4)cc3nc2S1  viability (WI-38; MTT; 50 µM, 24 h): 55.4%
O=C(N[C@@H](Cc1ccccc1)C(=O)c1nc2ccccc2o1)[C@H](Cc1ccccc1)NC(=O)N1CCOCC1  CC50 (MRC-5 SV2): > 64 µM
O=Cc1ccc(CO)o1  IC50 (WI-38; WST-1; 48 h): 78.3 µM
CCOC(=O)C(C(C)=O)=C1Sc2nc3ccc(S(=O)(=O)N4CCCC4)cc3nc2S1  viability (WI-38; MTT; 50 µM, 24 h): 48.2%
CC(=O)O[C@@H]1c2c(ccc3ccc(=O)oc23)OC(C)(C)[C@@H]1OC(=O)C1(C)OC1C (stereo partly drawn)  IC50 (WI-38; WST-1): 99.6 µM
COC(=O)c1c(C)ncn1CC(c1c[nH]c2ccc(C)cc12)c1c[nH]c2ccc(C)cc12  CC50 (HaCaT; MTS; 24 h): > 20 µM
C[Si](C)(C)c1cc(C(=O)[C@H](Cc2ccccc2)NC(=O)[C@H](Cc2ccccc2)NC(=O)N2CCOCC2)no1 (mixture of isomers)  CC50 (MRC-5 SV2): > 64 µM
O=c1c(O)c(-c2ccc(O)cc2)oc2cc(O)cc(O)c12  IC50 (WI-38; WST-1; 48 h): 95.4 µM
COc1cccc2c1C(=O)c1c(O)c3c(c(O)c1C2=O)C[C@@](O)(C(=O)CO)C[C@@H]3O[C@H]1C[C@H](N)[C@H](O)[C@H](C)O1  viability (WI-38; MTT; 100 µM, 24 h): 7.8%
O=C(N[C@@H](CCc1ccccc1)C(=O)c1cc(-c2ccccc2)on1)[C@H](Cc1ccccc1)NC(=O)N1CCOCC1 (single isomer, unassigned)  CC50 (MRC-5 SV2): > 64 µM
O=c1cc(-c2ccc(O)c(O)c2)oc2cc(O)cc(O)c12  IC50 (WI-38; WST-1; 48 h): 90.8 µM
O=C1CCCCC1=C1Sc2nc3ccc(S(=O)(=O)N4CCCC4)cc3nc2S1  viability (WI-38; MTT; 50 µM, 24 h): 61.3%
O=C(N[C@@H](Cc1ccccc1)C(=O)c1nc2ccccc2s1)[C@H](Cc1ccccc1)NC(=O)N1CCOCC1  CC50 (MRC-5 SV2): > 64 µM
C/C=C(/C)C(=O)O[C@@H]1[C@H](OC(C)=O)c2c(ccc3ccc(=O)oc23)OC1(C)C  IC50 (WI-38; WST-1): 120 µM
COC(=O)c1c(C)ncn1CC(c1cn(C)c2ccccc12)c1cn(C)c2ccccc12  CC50 (HaCaT; MTS; 24 h): > 20 µM
